{"source": "paper PMC10795152", "about": "(ACS Omega, 2024)", "key": {"[1]": {"target": "EGFR^L858R/T790M/C797S (Homo sapiens, UniProt P00533, C797S/L858R/T790M)", "test": "In vitro enzymatic activity assay", "assay_type": "biochemical", "method_in_brief": "(§1)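 Reaction mix: 40 mM Tris pH 7.4, 10 mM MgCl2, 0.1 mg/mL BSA, 1 mM DTT, 10 μM ATP, 25 ng kinase and 0.2 mg/mL poly(Glu,Tyr) substrate. Test compound diluted in 10% DMSO before addition, giving 1% DMSO final. Residual ATP read by luminescence, with signal inverse to kinase activity. IC50 from nonlinear regression of normalized dose–response data.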"}, "[2]": {"target": "EGFR^Del19/T790M/C797S (Homo sapiens, UniProt P00533, C797S/DEL746-750/T790M)", "test": "In vitro enzymatic activity assay", "assay_type": "biochemical", "method_in_brief": "as §1"}}}
{"smiles": "Oc1ccccc1-c1nc(NCCN2CCNCC2)c2ccccc2n1", "note": "[4a, 2-(4-((2-(Piperazin-1-yl)ethyl)amino)quinazolin-2-yl)phenol]", "values": [{"measurement": "IC50", "setting": "[1]", "value": "1.22 ± 0.031", "unit": "µM"}, {"measurement": "IC50", "setting": "[2]", "value": "1.43 ± 0.022", "unit": "µM"}]}
